TLR9-MyD88 inh – inhibitors of TLR9-MyD88 association in cells, primary screen, cell-based, CHO, BLA complementation, fluorescence; Toll-like receptor 9 (Homo sapiens) + Myeloid differentiation primary response protein …; CCF4 FRET ratio; inhibition, % at 4.98 µM; 0.21% of 340,000 active; AID 504734, 2011;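 active = inhibition above the mean over all tested compounds plus 3 SD, cut at about 21% in these data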
TLR4 MyD88 comp – inhibitors of TLR4-MyD88 association in cells, primary screen, cell-based, HeLa CL3-4, BLA complementation, FRET ratio | HeLa CL3-4 TLR4/MyD88 BLA complementation | Toll-like receptor 4 (Homo sapiens) + Myeloid differentiation primary response protein … | 0.18% of 200,000 active | inhibition, % at 8.4 µM; in the data active = inhibition above about 25%
CHOP inh – inhibitors of CHOP promoter induction, primary screen, cell-based, unfolded protein response, luciferase reporter; CHO-K1 CHOP-promoter luciferase, tunicamycin-induced, 15-18 h; inhibition, % at 10 µM; 3.8% of 220,000 active; AID 2732, 2010;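 active = compounds that reduced the stress-induced luciferase reporter signal by more than about 70% of percent inhibition, limit read from the data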
XBP1 UPR activ – activators of adaptive XBP1 UPR arm, primary screen, cell-based, CHO-XBP1 luciferase reporter, luminescence, uHTS; 0.33% of 330,000 active; IRE1-XBP1 UPR activation; percent of tunicamycin response, DMSO as zero; activation, % at 20 µM; AID 463104, 2010;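 active = versus positive control, 20 µM dose yields 30% or more activation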
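Signal: luciferase luminescence; Assay system: CHO-XBP1 luciferase reporter cells; Amount: one thousand reporter cells per well; Dosing: 20 µM single concentration, DMSO 1%; Benchmarks: high control tunicamycin 10 µg/mL final, low control DMSO vehicle only; Schedule: 6 h compound exposure at 37 °C, 5% CO2; Evaluation: percent activation relative to tunicamycin reference.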
NOD2-RIPK2 inh – NOD2-RIPK2 binding disruptors in cells, primary screen, fluorescence, CHO cells, BLA complementation; Receptor-interacting serine/threonine-protein kinase 2 (Homo sapiens), O43353; CCF4 ratio; inhibition, % at 4.98 µM; 0.38% of 360,000 active; in the data active = inhibition above about 21%
CHOP UPR activ – activators of apoptotic CHOP UPR arm, primary screen, cell-based, CHO-CHOP luciferase reporter, luminescence, uHTS; UPR activation; percent of tunicamycin response over DMSO baseline; activation, % at 10 µM; 0.34% of 330,000 active; AID 449763, 2010;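 active = at 10 µM dose, activation of 40% or more, normalized to positive control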
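Assay system: CHO cells with stable CHOP pathway luciferase reporter; Buffer or medium: F12 plus 10% serum; Times: 16-18 h cell attachment, then 6 h compound exposure, 37 °C; Signal: luciferase luminescence; Read-out basis: percent activation relative to tunicamycin control; Control set: tunicamycin high control, DMSO low control.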
CHOP UPR conf – activators of apoptotic CHOP UPR arm, confirmation, cell-based, CHO-CHOP luciferase reporter, single concentration. shares compounds with CHOP UPR activ. CHO-CHOP cells, CHOP-luciferase reporter luminescence; percent of tunicamycin response, DMSO as zero. activation, % at 10 µM. 64% of 1,000 active; in the data active = activation above about 33%
UPR XBP1 confirm – IRE1-XBP1 UPR arm activators, confirmation, cell-based, CHO-XBP1 luciferase reporter, luminescence, single concentration; shares compounds with XBP1 UPR activ; activation, % at 20 µM; 63% of 1,000 active;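 active = reporter signal at least 30% of the positive control's activation in two or more of four replicate wells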
TLR9-MyD88 cf – TLR9-MyD88 association inhibitors, retest, confirmation, cell-based, CHO, BLA complementation, fluorescence, triplicate; shares compounds with TLR9-MyD88 inh; CCF4 FRET ratio; inhibition, % at 4.98 µM; 51% of 680 active;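 active = mean inhibition across three repeats above about 21% taken from the earlier screen, limit read from the data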;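 note: blue over green emission ratio reports constitutive TLR9 MyD88 association via BLA complementation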
BLA counter-1 – beta-lactamase reporter inhibitors in CHO cells, artefact control for TLR9-MyD88 binding inhibitor project, cell-based, fluorescence; 7% of 680 active; shares compounds with TLR9-MyD88 inh; CHO-BLA cells, CCF4 FRET ratio, BLA reporter; AID 540251, 2011; inhibition, % at 4.98 µM;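 active = mean inhibition above a 50% cutoff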;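 note: counterscreen of TLR9-MyD88 hits on CMV-driven BLA in CHO-K1 cells; higher means less blue over green ratio so more BLA blockade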
TLR9 CHO cytotox – CHO cell viability loss – luminescence, single concentration, cytotoxicity control for TLR9-MyD88 binding inhibitor project; shares compounds with TLR9-MyD88 inh; 39% of 680 active; inhibition, % at 4.98 µM; TLR9-MyD88 CHO cells cytotoxicity; AID 588336, 2011; in the data active = inhibition above about 11%
NOD2-RIPK2 conf – NOD2-RIPK2 binding disruptors, retest, confirmation, fluorescence, CHO cells, BLA complementation, triplicate | inhibition, % at 4.98 µM | CCF4 FRET | 70% of 1,200 active | shares compounds with NOD2-RIPK2 inh;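 active = mean inhibition across replicates above a set limit taken from the earlier primary screen, cut at about 21% in these data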
BLA counter-2 – hits BLA reporter in NOD2-RIPK2 inhibitor counterscreen; 57% of 1,200 active; shares compounds with NOD2-RIPK2 inh; inhibition, % at 4.98 µM; CHO BLA reporter, CCF4 FRET ratio;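 active = mean inhibition above the low-control mean inhibition plus three low-control SD, cut at about 11% in these data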
Each line names hits and unclear results; the compound was inactive in the other large screens (follow-up assays come after a bar, where shown). Many of the other results were omitted from the sample, so hits are more common in it than they were.

OCCCc1nc2n(n1)C(c1cccs1)C=C(c1ccccc1)N2 (configuration not stated)	none (no result: TLR9-MyD88 inh, NOD2-RIPK2 inh)
Cc1sc(NC(=O)c2sc3nc4c(C)cccc4cc3c2N)c(C#N)c1C	none
O=C1c2c(O)cc(O)cc2OC(c2ccc(O)c(O)c2)C1O (configuration not stated)	none (no result: TLR9-MyD88 inh, TLR4 MyD88 comp, XBP1 UPR activ, NOD2-RIPK2 inh, CHOP UPR activ)
COc1ccc(NC(=O)c2ccccc2NC(=O)CSc2ccc(Cl)cc2)cc1	XBP1 UPR activ 35 | UPR XBP1 confirm inactive
Cc1ccccc1C(=O)Nc1ccc(Br)c(C)n1	none
CCN(CC)C(=O)C1=C(C)N(Cc2ccccc2)C(=O)C(CC(=O)NCc2cccs2)C1 (configuration not stated)	none (no result: TLR4 MyD88 comp, CHOP inh, XBP1 UPR activ, CHOP UPR activ)
CCc1nnc(NC(=O)c2nc(S(=O)(=O)Cc3cccc(C)c3)ncc2Cl)s1	NOD2-RIPK2 inh 34, CHOP UPR activ 72 (no result: TLR4 MyD88 comp, CHOP inh) | CHOP UPR conf inactive | NOD2-RIPK2 conf 28 | BLA counter-2 19
CC(C)(C)C1=NN(C(=O)c2ccccc2)C(O)(C(C)(C)C)C1 (configuration not stated)	none
O=C(O)c1cc2nc(-c3ccccc3)cc(-c3ccccc3)n2n1	none
O=C(c1ccc2c(c1)[nH]c(=S)n1c3ccccc3nc21)N1CCN(c2cccc(Cl)c2)CC1	XBP1 UPR activ 33 | UPR XBP1 confirm 54
CCC[C@@H](CN[C@@H](CNC)[C@H](C)CC)NCC1CCC(C(C)(C)C)CC1 (some centres not stated)	XBP1 UPR activ 51 (no result: TLR4 MyD88 comp, CHOP inh) | UPR XBP1 confirm 30
Cc1nc(Nc2ccc(Cl)cc2Cl)sc1C(=O)Nc1ccccc1	none
CCOC(=O)C1=CCN(S(=O)(=O)c2ccccc2Cl)C1c1ccc(C)cc1 (configuration not stated)	none (no result: TLR9-MyD88 inh, TLR4 MyD88 comp, CHOP inh, XBP1 UPR activ, CHOP UPR activ)
O=C1C=CC(=O)N1c1cccc(-c2ccccc2)c1	NOD2-RIPK2 inh 36, CHOP UPR activ 82 (no result: TLR4 MyD88 comp) | CHOP UPR conf inactive | NOD2-RIPK2 conf 90 | BLA counter-2 29
CN(CCc1ccccc1)C(=O)c1ccc(NC(=O)Cc2ccc(NC(=O)C3CCN(C(=O)C4CCC4)CC3)cc2)cc1	none (no result: TLR4 MyD88 comp, CHOP inh, XBP1 UPR activ, CHOP UPR activ)
CCOC(=O)c1c(NC(C)=O)sc2c1CCC(C=O)=C2Sc1ccccc1	TLR9-MyD88 inh 22, XBP1 UPR activ 64, NOD2-RIPK2 inh 35, CHOP UPR activ 294 | CHOP UPR conf 632 | UPR XBP1 confirm inactive | TLR9-MyD88 cf inactive | BLA counter-1 inactive | TLR9 CHO cytotox 37 | NOD2-RIPK2 conf 67 | BLA counter-2 20
Cc1[nH]c2ccccc2c1/C=C/c1nc2ccccc2c(=O)n1-c1ccc([N+](=O)[O-])cc1	XBP1 UPR activ 47 | UPR XBP1 confirm 36
Cc1ccc(S(=O)(=O)Nc2cccc3cccnc23)cc1	TLR9-MyD88 inh 36, NOD2-RIPK2 inh 38, CHOP UPR activ 621 | CHOP UPR conf 326 | NOD2-RIPK2 conf 59 | BLA counter-2 25
COc1ccc(OCC(=O)Sc2ccc(C)cc2)cc1	CHOP inh 83, XBP1 UPR activ 35 | UPR XBP1 confirm inactive
Cc1cccc(C(=O)Nc2ccc(C(=O)/C=C/c3ccncc3)cc2)c1	NOD2-RIPK2 inh 56, CHOP UPR activ 49 (no result: TLR4 MyD88 comp, CHOP inh) | CHOP UPR conf inactive | NOD2-RIPK2 conf 76 | BLA counter-2 inactive
CCNC(=O)C1(C)CCN(Cc2cccc(Oc3ccccc3)c2)C1 (configuration not stated)	none (no result: TLR9-MyD88 inh, TLR4 MyD88 comp, CHOP inh, XBP1 UPR activ, CHOP UPR activ)
COc1ccc(S(=O)(=O)N2CCC(C(=O)N[C@@H](C)C(=O)NCc3ccco3)CC2)cc1	none (no result: TLR4 MyD88 comp, CHOP inh, XBP1 UPR activ, CHOP UPR activ)
CCCCCCOc1ccc(/C(C)=N/NC2=NCCN2)cc1[N+](=O)[O-]	XBP1 UPR activ 32 | UPR XBP1 confirm inactive
CCc1nnc(NC(=O)c2nc(S(=O)(=O)Cc3ccc(C)cc3)ncc2Cl)s1	NOD2-RIPK2 inh 26, CHOP UPR activ 51 (no result: TLR4 MyD88 comp, CHOP inh) | CHOP UPR conf 38 | NOD2-RIPK2 conf 34 | BLA counter-2 22
CCn1c(/C=C/c2c(C)[nH]c3ccccc23)nc2ccccc2c1=O	CHOP inh 94, XBP1 UPR activ 216 | UPR XBP1 confirm 81
COc1ccccc1C(=O)Nc1ccccc1SC(=O)c1ccccc1OC	XBP1 UPR activ 34 (no result: TLR4 MyD88 comp, CHOP inh) | UPR XBP1 confirm inactive
O=S(=O)(NCC(c1ccccc1)N1CCC(O)CC1)c1ccc(Cl)cc1 (configuration not stated)	none (no result: TLR4 MyD88 comp, CHOP inh)
CCc1ccc2nc(N(CCCN(C)C)C(=O)c3ccc(S(=O)(=O)N4CCc5ccccc5C4)cc3)sc2c1	XBP1 UPR activ 59, NOD2-RIPK2 inh 22, CHOP UPR activ 41 (no result: TLR4 MyD88 comp, CHOP inh) | CHOP UPR conf inactive | UPR XBP1 confirm 59 | NOD2-RIPK2 conf 23 | BLA counter-2 inactive
CCCCNC(=O)C1c2ccccc2OCC(=O)N1Cc1cccnc1 (configuration not stated)	none (no result: TLR9-MyD88 inh, TLR4 MyD88 comp, CHOP inh, XBP1 UPR activ, CHOP UPR activ)
CCC[C@H](CN[C@@H](CNC)[C@H](C)CC)NCCc1cc(C(F)(F)F)cc(C(F)(F)F)c1	XBP1 UPR activ 52 (no result: TLR4 MyD88 comp, CHOP inh) | UPR XBP1 confirm inactive
COc1ccc(NC(=O)CSc2nc3n[nH]c(C)c3c(=N)n2-c2ccc(Cl)c(C)c2)cc1OC	XBP1 UPR activ 34 (no result: TLR4 MyD88 comp, CHOP inh) | UPR XBP1 confirm inactive

High-throughput results: PubChem, several laboratories
